# The entries come from a sample that favours hits as a whole.
# INS promoter act: TRM-6 insulin promoter activation | activation, % at 2 µM | AID 1296 | TRM-6 cells, insulin promoter eGFP reporter, imaging; plate-scaled: unstimulated 0, stimulated control 100 | 130,000 tested, 0.81% active;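 active = activation at 2 µM above a set limit, confirmed on inspection of the cell images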;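 also: share of cells whose green reporter signal exceeds an intensity cutoff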
#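 Test system: human fetal islet-derived TRM-6 cells with tamoxifen-inducible insulin promoter–eGFP reporter. Compound dosing: 2 µM final, single concentration. Incubation: tamoxifen pre-incubation 15 h overnight, then compound exposure 48 h at 37 °C. Signal: fixed-cell fluorescence microscopy, eGFP plus Hoechst.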
# Starred values were filed as active, the others as inactive.
SMILES,INS promoter act
O=C(Nn1c(Cc2cccs2)nc2ccccc2c1=O)c1ccc(F)c(F)c1,418.8*
COc1ccccc1N1CCN(S(=O)(=O)c2cccs2)CC1,2.9
C=CCn1c(COc2cccc(C)c2)nnc1SCC(=O)c1c[nH]c2c(CC)cccc12,106.3
CCOC(=O)C1CCCN(S(=O)(=O)c2cccs2)C1 (centres undefined),462.5*
CCN(CC)S(=O)(=O)c1cccc(NC(=O)c2ccc(C#N)cc2)c1,7.1
Cc1ccc(-n2c(SCC(=O)Nc3cccc(S(N)(=O)=O)c3)nc3ccccc32)cc1,-6.5
COc1ccc(C(=O)Nc2nc(C)cs2)cc1S(=O)(=O)N1CCCC1,221.1*
COc1ccc(NC(=O)COC(=O)CCCN2C(=O)c3ccccc3C2=O)cc1Cl,7.7
COc1cc(CN2C(=S)NC(C)(C)CC2(C)O)cc(OC)c1 (centres undefined),7.7
CCCOC(=O)c1ccc(NC(=O)c2cc(OC)c(OC)c(OC)c2Br)cc1,0.0
CCc1c(C)c(C#N)c2nc3ccccc3n2c1NCC1CCCO1 (centres undefined),79.3*
Cc1ccc(C(=O)N(c2ccccc2)C2CC(C)N(C(=O)c3ccco3)c3ccccc32)cc1 (centres undefined),3.2
Cn1c(=O)c2c(nc(CN3CCN(Cc4ccccc4)CC3)n2Cc2ccccc2)n(C)c1=O,-80.0
O=C(c1cnccn1)N(c1ccccc1)C1(C(=O)NC2CCCC2)CCCCC1,100.0*
CCc1cc2c(=O)c(-c3nc(C)cs3)coc2cc1OC(C)C(=O)NCCO (centres undefined),-6.7
COCCNC(=O)NC(=O)COC(=O)c1cc([N+](=O)[O-])ccc1Sc1nc(C)cs1,2.9
COc1ccc(NC2=CC(=O)N(C)C2=O)cc1,0.0
COc1ccccc1NC(=O)c1ccccc1-c1nc(-c2ccccc2OC)no1,400.0*
CCOC(=O)c1c(NC(=O)C2CCN(S(=O)(=O)c3cccs3)CC2)sc(C)c1C,454.3*
COc1cccc(C(=O)NC(Cc2ccccc2)c2ccc3c(c2)OCCCO3)c1 (centres undefined),8.6
CSC1=NCCN1C(=O)Cc1ccc(-c2ccccc2)cc1,9.5
CC(C)NCC(O)COc1ccc2c(c1)CCC2 (centres undefined),-3.3
Cc1cc(N2C(=O)CC(N3CCN(c4ccc(C(=O)c5cccs5)cc4)CC3)C2=O)no1 (centres undefined),437.5*
O=C(CSc1nc2ccccc2s1)N/N=C/c1ccc(C(=O)O)cc1,161.1*
COc1ccccc1-c1nc(S(=O)(=O)c2ccc(Cl)cc2)c(N(C)C)o1,470.6*
SMILES,INS promoter act
O=C(CNC(=O)c1ccc(-c2ccccc2)cc1)OCc1c(F)cccc1Cl,5.6
CC(=O)c1c(C)[nH]c(C(=O)OCc2ccccc2F)c1C,-9.1
CCNc1nc(N)nc(-c2cc(Cl)ccc2O)n1,-61.5
COc1ccccc1NC(=O)CC1COc2ccccc2O1 (centres undefined),2.8
CCC(=O)N1CCN(c2nc(-c3ccc(Cl)cc3)cs2)CC1,464.3*
O=C(Nc1ccccc1C(=O)NCc1cccnc1)c1ccc(Cl)cc1Cl,0.0
CNS(=O)(=O)c1cc(OC)ccc1OC,115.4
Oc1ccc(-c2csc(-c3ccccc3)n2)cc1O,7.0
CSc1cnc2c(N)nc(N(C)C)nc2n1,0.0
Nc1nncn1C(=O)CCCN1C(=O)c2ccccc2C1=O,268.8
CCCNc1cc(C)c(C#N)c2nc3ccccc3n12,381.3
CC1CN(c2snnc2C=C2C(=O)OC(C)(C)OC2=O)CC(C)O1 (centres undefined),0.0
O=C(Nc1nccs1)c1cccc(S(=O)(=O)N2CCCCC2)c1,182.4
COc1ccc2[nH]c(=O)c(CN(C(=O)c3cccnc3)c3ccccc3OC)cc2c1,8.1
CCC(C)NS(=O)(=O)c1ccc(OCC(=O)Nc2ccc(F)cc2F)cc1 (centres undefined),462.5*
CCc1cc(OCCCSc2nc(C)cc(=O)[nH]2)ccc1Cl,8.7
COc1ccccc1N(CC(=O)Nc1cc(C)on1)S(=O)(=O)c1ccc(Cl)cc1,-2.7
Cc1c(NC(=O)C(C)OC(=O)[C@@H](NC(=O)c2ccccc2)C(C)C)c(=O)n(-c2ccccc2)n1C (some centres undefined),4.7
CC(C)=CC(=O)OCC(=O)NC1CCCc2ccccc21 (centres undefined),-5.3
OCCC1CN(CC(c2ccccc2)c2ccccc2)CCN1C1CCCC1 (centres undefined),0.0
CC(C)Cc1ccc(/C=C/C(=O)N2CCCCC2)cc1,-2.6
O=C(C1=C(O)C(=O)N(CCCN2CCOCC2)C1c1ccccn1)c1cc2ccccc2o1 (centres undefined),0.0
O=S(=O)(c1ccccc1)N1CCN=C1SCc1ccccc1,0.0
COc1ccc(NC(=S)NCCc2c(C)[nH]c3ccc(OC)cc23)cc1,9.1
O=C(COC(=O)CNC(=O)c1ccc(Cl)cc1)Nc1ccc(Cl)cc1C(F)(F)F,-3.1
SMILES,INS promoter act
CCCCC(=O)NS(=O)(=O)c1ccc(N=NN2CCOCC2)cc1,-3.4
CC(OC(=O)c1ccncc1)C(=O)Nc1cc(S(=O)(=O)N2CCCCC2)ccc1Cl (centres undefined),-6.5
C/C=C/C(=O)N1c2ccccc2C(C)=CC1(C)C,0.0
Cc1cc(NC(=O)C2CCCCC2)ccc1NC(=O)c1ccccc1Cl,0.0
COc1ccc[nH]c1=O,154.5*
CCOC(=O)c1c(NC(=S)Nc2ccc(Cl)cc2)sc2c1CCN(C)C2,163.0
Cc1[nH]c2ccccc2c1CCN(Cc1cccnc1)C(=S)Nc1ccc(F)cc1,0.0
CCN(CC)c1ccc(/C=N/NC(=O)c2ccco2)cc1,0.0
CC(C)N1CCN(CC#Cc2ccccc2)CC1CCO (centres undefined),0.0
CN(C)/C=N/c1ncc(-c2ncc(C(F)(F)F)cc2Cl)cn1,-5.9
Cc1nc(NC(=O)c2ccc(Cl)cc2)sc1-c1csc(Nc2cccc(F)c2)n1,-3.2
COc1ccc(N2CCN(CCNC(=O)C3CCN(S(=O)(=O)c4cccs4)CC3)CC2)cc1,0.0
COc1ccc(C(=O)Nc2cc(C(C)=O)c(/C=C/N(C)C)oc2=O)cc1,-3.3
Cc1c(C=O)c2ccccc2n1CC(=O)NCc1ccc2c(c1)OCO2,0.0
COc1ccc(/C=C/C(=O)OCC(=O)Nc2cc(C(F)(F)F)ccc2Cl)cc1,0.0
CCCCCC(=O)N1CCCC(c2nc(-c3ccc(OC)cc3)no2)C1 (centres undefined),77.1*
Cc1ccccc1C(=O)OCCN1CCOCC1,7.7
O=C(N1CCOCC1)N1CCN(C(=O)N(c2ccccc2)c2ccccc2)CC1,-5.4
O=C(c1cccnc1)N1CCN(C(=O)c2cccs2)CC1,456.3*
COc1ccc(CNC(=O)C/C(C)=N/NC(=O)C23CC4CC(CC(C4)C2)C3)cc1,0.0
CCOc1ccccc1C(=O)Nc1ccccc1-c1ccccc1,-3.4
CCCS(=O)(=O)c1ccc(COC(=O)c2ccc(NC(C)=O)cc2)cc1,0.0
CCOC(=O)c1cc(C)n(Cc2ccc(OCC)c(OC)c2)c1C,85.7*
CN(C)C(CNC(=S)Nc1cccc(Cl)c1)c1cccnc1 (centres undefined),0.0
CC(C)CCOC(=O)C1C(c2ccccc2)C(C(=O)O)C1c1ccccc1 (centres undefined),0.0
